Source: ChEMBL document CHEMBL4321805, “A Conformational Restriction Strategy for the Identification of a Highly Selective Pyrimido-pyrrolo-oxazine mTOR Inhibitor” (J Med Chem, 2019)

What was measured:
mTORC2 = mTORC2 (Homo sapiens, UniProt P42345); assay: Inhibition of mTORC2 in human A2058 cells assessed as reduction in PKB phosphorylation at S473 residues incubated for 1 hr by Western blot analysis; format: cell-based
Procedure, shortened: (§1)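 In-cell Western assay. A2058 cells (2 × 10^4/well) grown 24 h at 37 °C, 5% CO2, then exposed 1 h to inhibitor or DMSO. Cells fixed in 4% PFA, blocked, and stained for the phospho-protein with α-tubulin as internal standard; infrared fluorescence read-out. Signals normalized to tubulin and to DMSO controls to derive IC50.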

mTORC1 = mTORC1 (Homo sapiens, UniProt P42345); assay: Inhibition of mTORC1 in human A2058 cells assessed as reduction in ribosomal protein S6 phosphorylation at Ser235/236 residues incubated for 1 hr by Western blot analysis; format: cell-based; procedure, shortened: as §1
[1] = target: PI3-kinase p110-alpha/p85-alpha (Homo sapiens, UniProt P42336); assay: Inhibition of alexa fluor 647-labeled kinase tracer 314 binding to recombinant human full-length N-terminal His6-tagged p110alpha/p85alpha expressed in baculovirus expression system by TR-FRET assay
Cytochrome P450 1A1 = target: T1, Cytochrome P450 1A1 (Homo sapiens, UniProt P04798); assay: Drug level treated with 5-((R)-4-((R)-3-Methylmorpholino)-5a,6,8,9-tetrahydro-5H-pyrimido[5',4':4,5]pyrrolo[2,1-c][1,4]oxazin-2-yl)pyrimidin-2-amine assessed as recombinant human CYP1A1-mediated compound formation incubated for 60 mins by LC/MS analysis; format: ADME; details: recombinant enzyme, 1 h
T1 sequence (P04798 whole entry): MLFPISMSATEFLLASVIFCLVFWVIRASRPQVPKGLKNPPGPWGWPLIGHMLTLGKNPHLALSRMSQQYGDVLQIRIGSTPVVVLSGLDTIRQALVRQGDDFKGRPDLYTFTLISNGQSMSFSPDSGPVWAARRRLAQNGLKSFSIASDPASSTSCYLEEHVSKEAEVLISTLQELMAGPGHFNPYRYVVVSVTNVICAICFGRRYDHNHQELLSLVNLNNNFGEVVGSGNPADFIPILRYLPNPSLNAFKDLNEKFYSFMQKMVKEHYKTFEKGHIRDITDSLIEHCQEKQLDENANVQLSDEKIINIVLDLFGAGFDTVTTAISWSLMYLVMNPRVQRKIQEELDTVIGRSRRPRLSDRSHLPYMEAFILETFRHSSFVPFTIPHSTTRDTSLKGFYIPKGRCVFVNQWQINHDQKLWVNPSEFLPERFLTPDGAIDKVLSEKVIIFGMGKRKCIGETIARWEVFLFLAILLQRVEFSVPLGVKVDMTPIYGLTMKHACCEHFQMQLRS
Procedure, shortened: (§2)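 Human recombinant CYP1A1 or CYP1A2 Supersomes (25 pmol/mL) incubated with compound at 1 μM (0.25% DMSO) plus NADP+-regenerating cofactors at 37 °C for 60 min. Reaction stopped with ACN containing internal standard. Parent and metabolites expressed as percentage of total peak areas.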

Cytochrome P450 1A2 = target: T2, Cytochrome P450 1A2 (Homo sapiens, UniProt P05177); assay: Drug level treated with 5-((R)-4-((R)-3-Methylmorpholino)-5a,6,8,9-tetrahydro-5H-pyrimido[5',4':4,5]pyrrolo[2,1-c][1,4]oxazin-2-yl)pyrimidin-2-amine assessed as recombinant human CYP1A2-mediated compound formation incubated for 60 mins by LC/MS analysis; format: ADME; details: recombinant enzyme, 1 h; procedure, shortened: as §2
T2 sequence (P05177 whole entry): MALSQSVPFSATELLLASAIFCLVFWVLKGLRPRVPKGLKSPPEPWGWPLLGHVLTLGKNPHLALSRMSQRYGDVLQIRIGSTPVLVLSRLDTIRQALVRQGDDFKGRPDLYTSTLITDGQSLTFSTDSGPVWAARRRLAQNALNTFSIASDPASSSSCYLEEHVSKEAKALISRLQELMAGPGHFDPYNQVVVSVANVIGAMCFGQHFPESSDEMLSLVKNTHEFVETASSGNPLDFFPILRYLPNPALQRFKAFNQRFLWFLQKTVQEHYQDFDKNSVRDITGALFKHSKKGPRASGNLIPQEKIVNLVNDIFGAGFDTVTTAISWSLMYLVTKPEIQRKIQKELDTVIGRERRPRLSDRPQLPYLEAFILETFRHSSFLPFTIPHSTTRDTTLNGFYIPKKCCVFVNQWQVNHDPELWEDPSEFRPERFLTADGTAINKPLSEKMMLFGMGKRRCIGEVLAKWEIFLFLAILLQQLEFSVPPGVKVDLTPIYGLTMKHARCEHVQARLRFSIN

[2] = target: Serine/threonine-protein kinase mTOR (Homo sapiens, UniProt P42345); assay: Inhibition of alexa fluor 647-labeled kinase tracer 314 binding to recombinant human N-terminal GST-fused mTOR (1360 to 2549 residues) expressed in baculovirus expression system by TR-FRET assay
Procedure, shortened: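 LanthaScreen TR-FRET tracer displacement. GST-fused truncated mTOR (aa 1360–2549) detected with Eu-anti-GST antibody (2 nM). […] Buffer: 50 mM HEPES, 5 mM MgCl2, 1 mM EGTA, 0.01% Pluronic F-127. Ki derived from displacement.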

Homo sapiens [3] = species on record: Homo sapiens; assay: Selectivity ratio of Ki for inhibition of alexa fluor 647-labeled kinase tracer 314 binding to recombinant human full-length N-terminal His6-tagged p110alpha/p85alpha expressed in baculovirus expression system to Ki for inhibition of alexa fluor 647-labeled kinase tracer 314 binding to recombinant human N-terminal GST-fused mTOR (1360 to 2549 residues) expressed in baculovirus expression system
Procedure, shortened: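 Ratio of Ki values from the TR-FRET tracer 314 displacement assays. p110α: His6-tagged enzyme, biotin anti-His antibody and Eu-streptavidin (2 nM each), tracer at 20 nM, buffer 50 mM HEPES pH 7.5, 10 mM MgCl2, 1 mM EGTA, 0.01% Brij-35. mTOR: GST-mTOR 1360–2549, Eu-anti-GST, tracer 10 nM, HEPES/5 mM MgCl2/EGTA/Pluronic buffer.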

Homo sapiens [4] = species on record: Homo sapiens; assay: Selectivity ratio of Kd for binding affinity to human wild-type partial length PI3Kalpha (R108 to N1068 residues) expressed in mammalian expression system to Kd for binding affinity to wild-type human partial length mTOR (L1382 to W2549 residues) expressed in mammalian expression system
Procedure, shortened: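 Ratio of Kd values from the DNA-tagged kinase competition binding assay (qPCR read-out, 11-point 3-fold dilution from 30 μM, Hill fit with slope −1, duplicates): PI3Kα Kd divided by mTOR Kd.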

Chain of PI3-kinase p110-alpha/p85-alpha (P27986 whole entry): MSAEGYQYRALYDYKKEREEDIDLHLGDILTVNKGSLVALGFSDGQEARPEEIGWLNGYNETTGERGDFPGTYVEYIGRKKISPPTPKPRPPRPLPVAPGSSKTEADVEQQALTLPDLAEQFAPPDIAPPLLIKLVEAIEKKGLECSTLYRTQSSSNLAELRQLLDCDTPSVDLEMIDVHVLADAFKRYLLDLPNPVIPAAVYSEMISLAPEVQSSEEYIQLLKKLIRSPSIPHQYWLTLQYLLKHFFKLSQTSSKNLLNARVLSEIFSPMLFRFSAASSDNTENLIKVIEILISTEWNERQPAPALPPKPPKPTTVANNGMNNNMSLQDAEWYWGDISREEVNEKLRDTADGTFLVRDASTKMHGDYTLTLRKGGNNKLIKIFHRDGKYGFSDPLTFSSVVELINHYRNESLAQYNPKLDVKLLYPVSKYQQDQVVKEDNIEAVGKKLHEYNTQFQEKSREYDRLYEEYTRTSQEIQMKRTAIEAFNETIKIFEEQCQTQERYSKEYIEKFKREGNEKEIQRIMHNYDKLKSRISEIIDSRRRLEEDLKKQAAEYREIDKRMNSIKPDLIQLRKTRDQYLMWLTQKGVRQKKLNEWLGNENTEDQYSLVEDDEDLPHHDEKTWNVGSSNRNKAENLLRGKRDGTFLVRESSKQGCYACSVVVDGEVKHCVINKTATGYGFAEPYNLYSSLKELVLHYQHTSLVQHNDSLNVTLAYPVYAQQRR
Chain of PI3-kinase p110-alpha/p85-alpha (P42336 whole entry): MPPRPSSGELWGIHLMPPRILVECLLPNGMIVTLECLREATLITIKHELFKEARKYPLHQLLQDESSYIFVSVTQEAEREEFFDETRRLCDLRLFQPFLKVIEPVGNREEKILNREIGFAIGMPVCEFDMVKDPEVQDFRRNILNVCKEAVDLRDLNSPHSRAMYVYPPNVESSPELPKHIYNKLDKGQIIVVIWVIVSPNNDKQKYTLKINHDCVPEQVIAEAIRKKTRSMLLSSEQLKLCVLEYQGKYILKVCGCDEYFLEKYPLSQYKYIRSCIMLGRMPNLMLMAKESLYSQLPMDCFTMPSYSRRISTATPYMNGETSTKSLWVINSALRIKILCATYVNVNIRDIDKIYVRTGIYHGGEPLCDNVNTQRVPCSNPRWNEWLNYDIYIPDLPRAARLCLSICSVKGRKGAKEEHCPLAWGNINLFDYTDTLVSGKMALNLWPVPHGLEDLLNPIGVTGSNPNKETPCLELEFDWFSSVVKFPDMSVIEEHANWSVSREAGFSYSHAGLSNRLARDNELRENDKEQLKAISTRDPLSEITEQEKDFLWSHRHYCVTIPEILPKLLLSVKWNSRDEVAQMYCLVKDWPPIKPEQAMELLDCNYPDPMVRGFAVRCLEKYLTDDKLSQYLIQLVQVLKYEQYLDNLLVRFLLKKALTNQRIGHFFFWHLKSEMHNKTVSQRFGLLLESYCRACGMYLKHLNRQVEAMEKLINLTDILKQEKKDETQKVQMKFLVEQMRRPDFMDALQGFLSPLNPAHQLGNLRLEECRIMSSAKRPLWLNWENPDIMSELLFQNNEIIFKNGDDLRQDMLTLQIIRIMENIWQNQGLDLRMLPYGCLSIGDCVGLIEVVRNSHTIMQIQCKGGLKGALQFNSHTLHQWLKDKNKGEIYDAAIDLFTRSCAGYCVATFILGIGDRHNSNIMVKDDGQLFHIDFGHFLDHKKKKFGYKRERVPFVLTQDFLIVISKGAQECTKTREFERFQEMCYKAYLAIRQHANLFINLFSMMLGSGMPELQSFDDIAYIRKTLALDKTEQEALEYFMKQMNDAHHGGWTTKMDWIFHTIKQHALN

IC50 (mTORC2)	IC50 (mTORC1)	Ki [1]	Drug metabolism (Cytochrome P450 1A1)	Drug metabolism (Cytochrome P450 1A2)	Ki [2]	Ratio Ki (Homo sapiens [3])	SMILES	Selectivity ratio (Homo sapiens [4])
321 nM	1240 nM	48 nM	–	–	–	–	Nc1cc(C(F)(F)F)c(-c2nc(N3CCOCC3)c3c(n2)N2CCCC[C@@H]2C3)cn1	–
194 nM	164 nM	76 nM	–	–	69 nM	1.1	Nc1ccc(-c2nc(N3CCOCC3)c3c(n2)N2CCOC[C@@H]2C3)cn1	–
2080 nM	2650 nM	138 nM	–	–	–	–	Nc1cc(C(F)(F)F)c(-c2nc(N3CCCCC3)c3c(n2)N2CCOC[C@H]2C3)cn1	–
6520 nM	2420 nM	1120 nM	–	–	300 nM	3.7	COC(OC)c1cc(N)ncc1-c1nc2c(c(N3CCOC[C@H]3C)n1)C[C@@H]1COCCN21	–
3760 nM	2520 nM	16000 nM	–	–	208 nM	77	COc1cc(N)ncc1-c1nc2c(c(N3CCOC[C@H]3C)n1)C[C@@H]1COCCN21	–
407 nM	938 nM	22 nM	–	–	–	–	Nc1cc(C(F)(F)F)c(-c2nc(N3CCOCC3)c3c(n2)N2CCCC[C@H]2C3)cn1	–
353 nM	751 nM	21 nM	–	–	–	–	Nc1cc(C(F)(F)F)c(-c2nc(N3CCOCC3)c3c(n2)N2CCOC[C@@H]2C3)cn1	–
1540 nM	826 nM	2760 nM	–	–	85 nM	33	Cc1cc(N)ncc1-c1nc2c(c(N3CCOC[C@H]3C)n1)C[C@@H]1COCCN21	–
21900 nM	43300 nM	2830 nM	–	–	–	–	Nc1cc(C(F)(F)F)c(-c2nc(N3CCCCC3)c3c(n2)N2CCOC[C@@H]2C3)cn1	–
416 nM	432 nM	98 nM	–	–	104 nM	0.9	C[C@H]1COCCN1c1nc(-c2ccc(N)nc2)nc2c1C[C@H]1COCCN21	–
355 nM	524 nM	56 nM	–	–	–	–	Nc1cc(C(F)(F)F)c(-c2nc(N3CCOCC3)c3c(n2)N2CCOC[C@H]2C3)cn1	–
207 nM	160 nM	1410 nM	–	–	27 nM	53	Nc1ccc(-c2nc(N3CC4CCC(C3)O4)c3c(n2)N2CCOC[C@H]2C3)cn1	–
194 nM	149 nM	386 nM	–	–	9.1 nM	43	C[C@H]1COCCN1c1nc(-c2ccc(N)nc2)nc2c1C[C@@H]1COCCN21	–
363 nM	230 nM	923 nM	–	–	31 nM	30	C[C@@H]1COCCN1c1nc(-c2ccc(N)nc2)nc2c1C[C@H]1COCCN21	–
116 to 118 nM	96 nM	432 nM	–	–	24 nM	18 to 18.3	Nc1ccc(-c2nc(N3CCOCC3)c3c(n2)N2CCOC[C@H]2C3)cn1	–

Second part, the compound before the results:

SMILES	IC50 (mTORC2)	IC50 (mTORC1)	Ki [1]	Drug metabolism (Cytochrome P450 1A1)	Drug metabolism (Cytochrome P450 1A2)	Ki [2]	Ratio Ki (Homo sapiens [3])	Selectivity ratio (Homo sapiens [4])
CC(C=O)N(CCO)c1nc(-c2cnc(N)nc2)nc2c1C[C@@H]1COCCN21 (stereo not given in full)	–	–	–	Metabolite_Detected	Metabolite_Detected	–	–	–
Nc1ccc(-c2nc(N3CC4CCC(C3)O4)c3c(n2)N2CCOC[C@@H]2C3)cn1	403 nM	245 nM	1220 nM	–	–	96 nM	13	–
CC1(C)COCCN1c1nc(-c2ccc(N)nc2)nc2c1C[C@H]1COCCN21	1330 nM	991 nM	7190 nM	–	–	121 nM	59	–
Nc1cc(C(F)F)c(-c2nc(N3C4CCC3COC4)nc(N3C4CCC3COC4)n2)cn1	190 nM	85.2 nM	–	–	–	–	389	> 3700
Nc1ccc(-c2nc(N3CCOCC3)nc3c2C[C@@H]2COCCN32)cn1	1560 nM	1860 nM	541 nM	–	–	1280 nM	0.4	–
Nc1ccc(-c2nc(N3C4CCC3COC4)c3c(n2)N2CCOC[C@H]2C3)cn1	152 nM	132 nM	1110 nM	–	–	31 nM	36	–
Nc1ccc(-c2nc(N3CCOCC3)nc3c2C[C@H]2COCCN32)cn1	1870 nM	1790 nM	867 nM	–	–	812 nM	1.1	–
CC1(C)COCCN1c1nc(-c2ccc(N)nc2)nc2c1C[C@@H]1COCCN21	409 nM	136 nM	376 nM	–	–	24 nM	16	–
Nc1ccc(-c2nc(N3C4CCC3COC4)c3c(n2)N2CCOC[C@@H]2C3)cn1	389 nM	354 nM	3230 nM	–	–	60 nM	54	–
CC(C=O)N(CCO)c1nc(-c2cnc(N)nc2)nc2c1C[C@@H]1COC=CN21 (stereo not given in full)	–	–	–	Metabolite_Detected	–	–	–	–
COC(OC)c1nc(N)ncc1-c1nc2c(c(N3CCOC[C@H]3C)n1)C[C@@H]1COCCN21	534 nM	377 nM	66 nM	–	–	34 nM	2	–
Cc1cc(-c2nc3c(c(N4CCOC[C@H]4C)n2)C[C@@H]2COCCN32)cnc1N	488 nM	289 nM	9630 nM	–	–	56 nM	172	–
